A selection: hits, their analogues and other compounds. The true share with any hit is near 3.4%.
IMP-1 inhibitor: IMP-1 metallo-beta-lactamase inhibitors, primary screen, biochemical, epi-absorbance readout, Pseudomonas aeruginosa enzyme | purified IMP-1, nitrocefin hydrolysis, epi-absorbance fluorescence | inhibition, % at 5.6 µM | 0.45% of 290,000 active;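 active means inhibition above the mean plus 3 SD of all compounds in the same screening run, cut at about 4.5% in these data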;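 further: 0% = IMP-1 with DMSO and 100% = DMSO wells lacking enzyme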
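Material – recombinant IMP-1 enzyme, purified · Amount – IMP-1 0.2 nM before substrate addition · Medium – HEPES buffer pH 7.1 with ZnSO4 and Brij 35 · Timing – 25 °C, 15 min preincubation, 25 min reaction · Measured by – plate fluorescence quenching by hydrolysis product, ex 480/em 530 nm · Read-out – percent enzyme inhibition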
ANO1 activ: TMEM16A chloride channel activators or potentiators, primary screen, cell-based, HTS. B-score at 10 µM. 0.3% of 340,000 active. AID 623877, 2012. HEK293 TMEM16A/YFP-H148Q/I152L, iodide quench fluorescence; stronger effect = lower value;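 active means fluorescence-ratio B-score plate-corrected deviation score at least 3 library SD below zero, with starting fluorescence score within 5 deviations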;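 further: channel opened by trigger with iodide after compound preincubation; score built on the fluorescence ratio of max minus min over baseline; more negative score means more quench and so TMEM16A activation or potentiation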
Target sequence (Q8BHY3 whole entry, looked up): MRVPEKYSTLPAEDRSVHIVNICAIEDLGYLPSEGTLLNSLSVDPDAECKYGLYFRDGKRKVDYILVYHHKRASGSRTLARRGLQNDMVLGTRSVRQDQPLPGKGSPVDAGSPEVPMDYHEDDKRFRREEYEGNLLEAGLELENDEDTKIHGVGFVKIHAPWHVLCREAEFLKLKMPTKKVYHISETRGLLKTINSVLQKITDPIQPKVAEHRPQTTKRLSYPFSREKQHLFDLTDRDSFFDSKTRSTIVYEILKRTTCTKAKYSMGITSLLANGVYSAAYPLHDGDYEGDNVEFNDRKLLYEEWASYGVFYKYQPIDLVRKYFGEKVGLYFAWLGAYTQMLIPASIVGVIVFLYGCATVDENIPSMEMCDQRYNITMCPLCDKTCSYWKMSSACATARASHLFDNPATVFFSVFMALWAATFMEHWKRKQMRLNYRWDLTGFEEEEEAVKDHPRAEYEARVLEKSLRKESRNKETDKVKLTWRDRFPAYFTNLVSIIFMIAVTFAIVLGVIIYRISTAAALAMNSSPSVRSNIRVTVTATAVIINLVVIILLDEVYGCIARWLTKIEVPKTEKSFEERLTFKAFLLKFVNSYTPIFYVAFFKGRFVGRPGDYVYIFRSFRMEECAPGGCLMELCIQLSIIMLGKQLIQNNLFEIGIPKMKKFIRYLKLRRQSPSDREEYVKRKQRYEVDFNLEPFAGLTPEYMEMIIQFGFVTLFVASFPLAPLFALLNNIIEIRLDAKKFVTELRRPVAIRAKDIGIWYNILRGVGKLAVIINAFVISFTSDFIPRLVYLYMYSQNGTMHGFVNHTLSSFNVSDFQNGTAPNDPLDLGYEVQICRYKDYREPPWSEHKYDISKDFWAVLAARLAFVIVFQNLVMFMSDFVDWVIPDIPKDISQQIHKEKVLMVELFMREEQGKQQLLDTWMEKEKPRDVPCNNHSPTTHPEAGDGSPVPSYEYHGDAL
CHT allo act: CHT positive allosteric modulators, primary screen, cell-based, membrane potential dye, choline EC20 | 0.49% of 310,000 active | CHT-expressing cells; stronger effect = higher value; LV-AA mutant CHT in HEK293 cells | B-score at 10 µM | High affinity choline transporter 1 (Homo sapiens), Q9GZV3;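 active means initial fluorescence not abnormally high and integrated response B-score, plate-corrected, over 3 SD above library mean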
TMEM16A inh: TMEM16A chloride channel inhibitors, primary screen, cell-based, HTS; Anoctamin-1 (Mus musculus), Q8BHY3; HEK293 TMEM16A/YFP iodide influx fluorescence, ionomycin; normalized B-score (activity score, 25-100; higher = stronger inhibition) at 10 µM; 1.2% of 310,000 active;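 active means ratio plate-corrected score three or more library SD toward inhibition, starting fluorescence score within five deviations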;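 further: score derived from kinetic fluorescence span divided by baseline fluorescence per well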
CHT block: inhibitors of human choline transporter CHT; High affinity choline transporter 1 (Homo sapiens), Q9GZV3; CHT-expressing cells, membrane potential dye, choline response; stronger effect = lower value; B-score at 10 µM; 0.86% of 310,000 active; AID 488975, 2010;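 active means B-score over 3 SD under the library average, and starting fluorescence ratio not unusually high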;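 further: choline stimulus applied at its EC90 after an EC20 pre-addition; B-score computed on integrated fluorescence ratio after choline addition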
VIM-2 inhibitor: VIM-2 metallo-beta-lactamase inhibitors, primary screen, biochemical, epi-absorbance readout, Pseudomonas aeruginosa enzyme; purified VIM-2, nitrocefin hydrolysis, epi-absorbance fluorescence; inhibition, % at 5.6 µM; 0.89% of 290,000 active;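 active means inhibition above the mean of all tested compounds plus 3 SD, cutoff set per screening run, cut at about 7.5% in these data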;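 further: red hydrolysis product quenches plate fluorescence so inhibitors raise well fluorescence; 0% = enzyme with DMSO and 100% = DMSO without enzyme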
An asterisk follows results filed as active.

Screening C=CCc1ccc(OCCOCCOc2cccc3cccnc23)c(OC)c1 returned IMP-1 inhibitor -0.7, ANO1 activ inactive, CHT allo act inactive, TMEM16A inh inactive, CHT block inactive and VIM-2 inhibitor -3.3.
`CN(C(=O)CSc1nnc(Cc2cccs2)n1C1CC1)C1CCS(=O)(=O)C1` (stereo unspecified) gave ANO1 activ inactive.
S=c1[nH]nc(-c2ccco2)n1/N=C/c1cccc(Cl)c1 was read as IMP-1 inhibitor -3.9, ANO1 activ inactive, CHT allo act inactive, TMEM16A inh inactive, CHT block inactive and VIM-2 inhibitor 9.1*.
For COc1cccc(-c2nn(C)c3sc(C(=O)N4CCN(c5ccccn5)CC4)cc23)c1 the results were IMP-1 inhibitor -5.0, ANO1 activ inactive, CHT allo act inactive, TMEM16A inh 25*, CHT block inactive and VIM-2 inhibitor 2.2.
`Cc1ccc(NCC(=O)c2ccc(C)cc2)cc1` gave IMP-1 inhibitor 35.6*, ANO1 activ inactive, CHT allo act inactive, TMEM16A inh inactive, CHT block inactive and VIM-2 inhibitor 6.4.
CC[n+]1ccc2cc(OC)c(OC)cc2c1Cc1ccc(OC)c(OC)c1 was read as IMP-1 inhibitor -3.2, ANO1 activ inactive, CHT allo act 6.27*, TMEM16A inh inactive, CHT block inactive and VIM-2 inhibitor -2.7.
For Cc1[nH]c2ccccc2c1C(=O)COC(=O)c1ccc[n+]([O-])c1 the results were IMP-1 inhibitor 1.6, ANO1 activ inactive, CHT allo act inactive, TMEM16A inh inactive, CHT block inactive and VIM-2 inhibitor 8.9*.
Screening O=C1CCN(S(=O)(=O)c2ccccc2)N1 returned IMP-1 inhibitor -0.1, ANO1 activ inactive, CHT allo act inactive, TMEM16A inh inactive, CHT block inactive and VIM-2 inhibitor 9.7*.
Screening O=C(Nc1nnc(SCc2ccccn2)s1)C1CC(=O)N(c2ccc(F)cc2)C1 (stereo unspecified) returned IMP-1 inhibitor -3.0, ANO1 activ inactive, CHT allo act inactive, TMEM16A inh inactive, CHT block inactive and VIM-2 inhibitor -6.8.
`CC(C)C[C@H](NC(=O)[C@H](Cc1ccccc1)n1c(=O)[nH]c2ccccc2c1=O)C(=O)N1CCC[C@@H]1C(=O)O` gave IMP-1 inhibitor 0.0, ANO1 activ inactive, CHT allo act inactive, TMEM16A inh inactive, CHT block inactive and VIM-2 inhibitor 1.5.
Screening COCCNCc1cc(C)n(-c2cc(S(=O)(=O)N3CCOCC3)ccc2N2CCCC2)c1C returned ANO1 activ inactive.
For CCOCCCN1CC(=O)N2[C@@H](Cc3c([nH]c4ccccc34)C2(C)C)C1=O the results were IMP-1 inhibitor -1.6, ANO1 activ inactive, CHT allo act inactive, TMEM16A inh inactive, CHT block inactive and VIM-2 inhibitor 1.3.
`CC(c1ccc(Br)cc1)N1CC23C=CC(O2)C(C(=O)O)C3C1=O` (stereo unspecified) gave IMP-1 inhibitor -3.9, ANO1 activ inactive, CHT allo act inactive, TMEM16A inh inactive, CHT block inactive and VIM-2 inhibitor -1.8.
`Cc1ccc(S(=O)(=O)N2CCC(=O)N2)cc1` gave IMP-1 inhibitor -0.2, ANO1 activ inactive, CHT allo act inactive, TMEM16A inh inactive, CHT block inactive and VIM-2 inhibitor 8.6*.
`Cn1c(OCc2cccnc2)nc2c1c(=O)n(Cc1ccccc1)c(=O)n2C` gave IMP-1 inhibitor -2.5, ANO1 activ inactive, CHT allo act inactive, TMEM16A inh inactive, CHT block inactive and VIM-2 inhibitor 8.7*.
`S=c1[nH]nc(-c2ccco2)n1/N=C/C(Cl)=C/c1ccccc1` gave IMP-1 inhibitor -3.3, ANO1 activ inactive, CHT allo act inactive, TMEM16A inh inactive, CHT block inactive and VIM-2 inhibitor 8.1*.
`Cc1coc2c(C)c3oc(=O)c(CCC(=O)NCCN4CCOCC4)c(C)c3cc12` gave IMP-1 inhibitor -1.4, ANO1 activ inactive, CHT allo act inactive, TMEM16A inh inactive, CHT block inactive and VIM-2 inhibitor 8.2*.
Screening CCCc1cc(=O)[nH]c(SCC(=O)c2cc(C)n(CCOC)c2C)n1 returned IMP-1 inhibitor 1.8, ANO1 activ inactive, CHT allo act inactive, TMEM16A inh inactive, CHT block inactive and VIM-2 inhibitor -2.5.
`Clc1ccc(OCCOCCNCc2ccccc2)cc1Cl` gave IMP-1 inhibitor -0.3, ANO1 activ inactive, CHT allo act inactive, TMEM16A inh inactive, CHT block inactive and VIM-2 inhibitor -0.2.
`CC(Sc1nc(N)cc(=O)[nH]1)C(=O)NC1CCCCC1` (stereo unspecified) gave IMP-1 inhibitor -1.8, ANO1 activ -9.67*, CHT allo act inactive, TMEM16A inh inactive, CHT block inactive and VIM-2 inhibitor 0.9.
Screening CCOc1cccc(C(=O)Nc2ccccc2N2CCN(C(=O)C(C)C)CC2)c1 returned IMP-1 inhibitor -7.6, ANO1 activ inactive, CHT allo act inactive, TMEM16A inh inactive, CHT block -5.71* and VIM-2 inhibitor -3.4.
Screening O=C(c1cc(COc2ccc(F)c(F)c2)on1)N1CCN(C2CCCCC2)C(=O)C1 returned IMP-1 inhibitor -1.3, ANO1 activ inactive, CHT allo act inactive, TMEM16A inh inactive, CHT block inactive and VIM-2 inhibitor -0.1.
Screening O=C(c1ccccc1)c1ccc2ccccc2c1 returned ANO1 activ inactive.
For CCN1/C(=C/C=C/c2oc3ccc(-c4ccccc4)cc3[n+]2CC)Oc2ccc(-c3ccccc3)cc21 the results were IMP-1 inhibitor 4.6*, ANO1 activ inactive, CHT allo act inactive, TMEM16A inh inactive, CHT block inactive and VIM-2 inhibitor -1.3.

From PubChem
